CSC inhib – blocks cancer stem cells; cancer stem cell-like cells viability, luminescence; inhibition, % at 7.5 µM; 1.1% of 300,000 active; in the data active means inhibition above about 75%; inconclusive means no clear call, values can overlap the other calls; tested in HMLE shEcad cells
Calb FLC – affects C. albicans growth with fluconazole; C. albicans CaCi-2 (fluconazole-resistant clinical isolate) + fluconazole, Alamar Blue growth, 48 h; AID 1979; 0.57% of 300,000 active; growth inhibition, % (test concentration not listed);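 active means growth inhibition above about 58% in most replicates, limit read from the data, passing the limit was not always enough; inconclusive means exactly half the replicates above a set limit; inactive means most replicates below a set limit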;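 further: all wells also contain fluconazole at 8 µg/ml as a sub-toxic cotreatment; 0% = median of DMSO wells and 100% = median of geldanamycin control wells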
PolyA inh – inhibitors of polyadenylation in S. cerevisiae; 0.02% of 300,000 active; activity score, % at 12 µM; S. cerevisiae SKY197-pL101 polyadenylation reporter, beta-gal luminescence; efflux-impaired pdr1/pdr3 knockout yeast; score 100 = 6 SD above DMSO;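 active means lowest replicate activity score at least 50, where 100 means six control SD above control mean; inconclusive means lowest score under 50 but half or more replicates reach 50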;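 further: yeast exposed to compound for 9 h at 30 °C; higher score means more reporter readthrough which indicates perturbed polyadenylation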
Beta apoptosis – beta cell apoptosis inhibition; INS-1E cytokine-induced death, ATP luminescence, 48 h; percent of positive-control rescue, neutral wells zero; 0.8% of 300,000 active; protection from apoptosis, % (test concentration not listed);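 active means Every replicate reaches about 75%, or at least half do and their mean reaches it too, limit read from the data; inconclusive means At least half of replicates reach the limit but their mean does not; inactive means Under half of replicates reach the limit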;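 further: 0% = cytokine-treated negative control wells and 100% = positive control rescue; higher means more ATP so stronger rescue from cytokine killing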
T cruzi inh – T. cruzi replication inhibition. inhibition, % (no concentration beside the values). T. cruzi beta-gal in NIH3T3, luminescence, 90 h. AID 1885. 1.4% of 300,000 active;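 active means mean inhibition across valid replicates above about 55%, limit read from the data; inconclusive means mean below that limit but half or more replicates reach it; inactive means mean below it, under half of replicates reach it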;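 further: signal also drops with host cell toxicity which is not excluded here; 0% = plate median of DMSO wells and 100% = zero luminescence signal; higher percent means less beta-gal luminescence so fewer parasites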
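Incubation – ≥90 h infection period, 3 h prior cell attachment · System – NIH/3T3 fibroblasts plus reporter T. cruzi · Doses – compound pinned at 50 nL/well, DMSO · Read-out basis – percent inhibition of parasite-derived β-gal signal · Signal – luminescent β-galactosidase signal after 60 min lysis · Also added – 5000 T. cruzi trypomastigotes/well · Medium – Low-serum DMEM with 2% FBS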
HIF act – HIF pathway transcriptional activation; activation, % at 7.5 µM (by protocol); U2OS HRE-luciferase reporter, luminescence; normalized: DMSO 0%, desferrioxamine 100%; 0.32% of 300,000 active; AID 1910;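 active means mean activation of at least 10% of the iron chelator positive control signal, with at least half of replicates also reaching 10%; inconclusive means mean and replicate majority disagree about reaching 10%; inactive means mean and most replicates under 10%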
Starred values were filed as active, the others as inactive; ? = inconclusive; . = not tested or not shown. Sampled rows, rich in hits. Any-hit rate of the full collection: about 3.1%.

SMILES | CSC inhib | Calb FLC | PolyA inh | Beta apoptosis | T cruzi inh | HIF act
CCCCn1c(N)c(N(CCOC)C(=O)c2ccc(COc3ccccc3)o2)c(=O)[nH]c1=O | -10 | -5 | 3 | . | 7 | 0
Cc1ccc(NC(=O)C[n+]2cc(-c3ccc(C)cc3)n3c2CCC3)cc1 | 14 | -24 | 4 | 6 | . | .
O=C(CSc1nnc(-c2c[nH]c3ccccc23)o1)NCC1CCCO1 (stereo not drawn) | -18 | . | . | -16 | . | .
CCN1Cc2c(/C=C/c3ccccc3)nc3ccc(OC)cc3c2N(c2cccc(Cl)c2)C1 | 107* | -15 | -16 | 41 | 52 | -2
CN(C)/N=C/C=C1\CCC/C(=C/c2cccs2)C1=O | 8 | 9 | -7 | 0 | -12 | 10*
O=C(NCc1cccc(F)c1)c1ccc2nc(N3CCOCC3)sc2c1 | 2 | 12 | 2 | -4 | -9 | 0
O=C(C[n+]1cc(-c2ccc(Cl)cc2)n2c1CCC2)Nc1nc(-c2ccccc2)cs1 | -10 | -2 | -4 | 5 | -23 | 0
CC1(C)CC(=O)C(N=Nc2cccc([N+](=O)[O-])c2)=C(O)C1 | -1 | -7 | 0 | 2 | -11 | 1
CCn1cc(C(=O)OCC(=O)Nc2cccc(Cl)c2Cl)c(=O)c2ccc(C)nc21 | . | 106* | -7 | -1 | -4 | 0
CC12CCC(C/C1=N\N=C1\NC(=O)/C(=C\c3cccc(Br)c3)S1)C2(C)C (stereo not drawn) | 105* | 2 | -15 | 20 | 19 | -1
CC(C)NC(=O)c1ccccc1NC(=O)/C=C/c1cccc([N+](=O)[O-])c1 | 96* | 2 | 1 | 113* | 8 | -1
CCNC(=S)Nn1cnc2ccccc21 | 1 | 8 | -6 | -5 | -3 | 0
CC(C)c1cn(C2OC(COC(=O)c3ccccc3)C(OC(=O)c3ccccc3)C2OC(=O)c2ccccc2)c(=O)[nH]c1=O (stereo not drawn) | -2 | -6 | 7 | 5 | -3 | -1
Brc1cc2ccccc2[n+](Cc2ccccc2)c1 | -5 | -8 | -2 | -3 | 11 | 1
O=C(c1cc2cc(Cl)ccc2[nH]1)N1CCN(Cc2ccc3c(c2)OCO3)CC1 | -9 | 1 | 17 | 11 | 30 | 0
Nc1nc(N)nc(-c2cc(O)ccc2O)n1 | -8 | . | . | -13 | . | .
CCCN1CCc2c(sc(NC(=O)c3ccc(S(=O)(=O)N(C)c4ccccc4)cc3)c2C(N)=O)C1 | 10 | 1 | 0 | 8 | 15 | 0
Cc1nc(SCc2nc3ccc(C(=O)c4ccccc4)cc3[nH]2)c2oc3ccccc3c2n1 | . | . | . | 2 | . | .
CS(=O)(=O)c1ccccc1C(=O)NC1CCCc2ccccc21 (stereo not drawn) | -4 | -6 | 11 | -2 | -14 | 0
O=C(Cc1ccccc1)NC1CCN(Cc2ccccc2)CC1 | -2 | -14 | 6 | 2 | 43 | 0
O=C(C[n+]1cc(-c2ccccc2)n2c1CCCCC2)c1ccc(Br)cc1 | -2 | 3 | 6 | 8 | 20 | -1
O=c1nc(N2CCCC2)nc(N2CCCC2)[nH]1 | -7 | -4 | 3 | 0 | -3 | -1
CC(C)C[C@H](N)c1nnc(S(=O)(=O)Cc2ccc(F)cc2)o1 | 77* | -2 | -2 | 12 | -6 | 0
CCCCCCSc1ccc(-c2nc3ccc(C)cn3c2NCc2ccccc2)cc1OC | 69 | 0 | -6 | 40 | 56* | 4
COc1ccccc1C(=O)Nc1onc(C)c1C#N | -13 | 10 | -12 | -4 | -4 | 0
SMILES | CSC inhib | Calb FLC | PolyA inh | Beta apoptosis | T cruzi inh | HIF act
O=C(N/N=C/c1cccc(F)c1)c1c(O)c2ccccc2[nH]c1=O | 35 | 23 | ? | 101* | 3 | 0
COc1ccc(N/C=C(\C=C\C#N)S(=O)(=O)c2ccccc2)cc1 | 3 | 1 | -12 | -12 | 14 | -1
CC[C@@H]1CC=C[C@H]2[C@H]1C(=O)N(Cc1ccccc1)[C@H]2c1ccoc1 | 86* | 7 | 5 | 6 | 42 | 0
N#CC(C(N)=O)=C1CCCCC1 | -10 | -2 | 1 | 2 | -19 | -13
COc1ccc(-c2n[nH]c(C(F)(F)F)c2-c2cc3ccccc3o2)c(O)c1 | 102* | 17 | -9 | 22 | -20 | 0
Cc1c(/C=N\NC(=O)C2COc3ccc(C(C)(C)C)cc3O2)c2ccccc2n1C (stereo not drawn) | . | -1 | -5 | . | 66* | 0
CC(C(=O)Nc1ccc(F)c(F)c1F)N(C)CC(=O)Nc1ccccc1Br (stereo not drawn) | -5 | ? | 25 | 2 | 102* | 0
Cc1cccc2c1-c1sc(C(=O)N3CCCCC3)cc1CO2 | . | 14 | -7 | 3 | 22 | 4
O=C(C1CCN(C2CCN(Cc3ccsc3)CC2)CC1)N1CCOCC1 | 3 | -5 | 11 | 3 | 8 | 0
O=C(COC(=O)Cc1ccc(S(=O)(=O)N2CCOCC2)s1)NCc1ccccc1 | -15 | -6 | 903* | -2 | 2 | 0
Cc1cc2oc(=O)c(CC(=O)NCCCN(C)C)c(C)c2c2occ(C(C)(C)C)c12 | 91* | 8 | 7 | 8 | 59* | -27
CC(C)COCc1ccc(O)c2ncccc12 | 10 | 98* | -25 | 89* | 52 | 0
CCCn1nc([N+](=O)[O-])c(C(C#N)c2nc3ccccc3s2)c(Cl)c1=O (stereo not drawn) | 98* | 99* | -20 | 33 | 1 | 0
Cc1cc2ncn(/N=C/c3ccc([N+](=O)[O-])o3)c2cc1C | 15 | -4 | 6 | 50 | 60* | 0
O=C(O)c1cc2c([nH]c1=O)CCCC2 | -10 | 0 | 17 | -11 | -12 | -1
Cc1cc(C)cc(NS(=O)(=O)c2ccc(NC(=O)c3ccccc3C(=O)O)cc2)c1 | -5 | 4 | 6 | -7 | -6 | 1
CCN(CC)P(=O)(Nc1ccccc1Br)c1ccc(N(C)C)cc1NC(=O)c1ccco1 (stereo not drawn) | -11 | 25 | -9 | 9 | 57* | -1

Screening results (PubChem)
